Experimental data collected from several papers.
Protocols differ between the studies behind these lines.
Target: Serine/threonine-protein kinase Sgk2 (SGK2, Homo sapiens, UniProt Q9HBY8)
Sequence (Q9HBY8 1-367, as in one of the studies): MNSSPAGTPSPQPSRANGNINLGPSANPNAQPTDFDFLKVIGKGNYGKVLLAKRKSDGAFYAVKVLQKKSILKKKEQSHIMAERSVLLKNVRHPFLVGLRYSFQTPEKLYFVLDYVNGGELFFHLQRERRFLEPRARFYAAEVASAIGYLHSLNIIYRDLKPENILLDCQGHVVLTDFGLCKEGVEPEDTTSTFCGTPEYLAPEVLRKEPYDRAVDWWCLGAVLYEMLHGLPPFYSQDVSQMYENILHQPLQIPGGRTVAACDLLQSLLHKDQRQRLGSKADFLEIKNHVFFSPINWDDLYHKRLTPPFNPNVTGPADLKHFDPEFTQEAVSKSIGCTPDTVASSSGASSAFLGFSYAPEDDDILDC

| Structure (SMILES) | assay | setting | remaining binding [%] |
| --- | --- | --- | --- |
| F[C@@H]1CCN(c2nccc(-c3cnn4ncccc34)n2)C1 | binding | 1 µM | 92 |
| C[C@@H](c1ccc(-n2cnc3c(N)ncnc32)cc1)N1CCc2nn(C)c(Cc3ccccc3)c2C1=O | binding, competition with immobilised ligand | 0.1 µM | 48 |
| COCCOc1nc(-c2ccc(Cl)nc2)nc2c1CN(C(=O)c1ncn3ccccc13)CC2 | cell-free assay, competition with immobilised ligand | 0.1 µM | 88 |
| C[C@H]1CCN(c2nccc(-c3cnn4ncccc34)n2)C1 | binding | 1 µM | 65 |
| CC1=C(C#N)[C@@H](c2ccc3[nH]nc(C)c3c2)C(C#N)=C(c2ccc(Cl)cc2)N1 | cell-free assay, competition with immobilised ligand | 1 µM | 100 |
| CNC(=O)[C@@H]1CC[C@@H](n2c(-c3ccc4cnccc4c3)nc3ccc(C(=O)NCc4cccc(C(N)=O)c4)cc32)C1 | binding, competition with immobilised ligand | 1 µM | 100 |
| N[C@@H]1CCN(c2nccc(-c3cnn4ncccc34)n2)C1 | binding | 1 µM | 100 |
| Cc1nc(N2CC[C@@H](O)C2)ncc1-c1cc(C(F)(F)F)cc2[nH]ncc12 | binding, competition with immobilised ligand | 1 µM | 88 |
| O=C(c1ccc(Nc2nccc(-c3cc4ccccc4s3)n2)cc1)N1CCC(N2CCCC2)CC1 | binding, competition with immobilised ligand | 1 µM | 47 |
| CN(CCCC(F)(F)F)c1nccc(-c2cnn3ncccc23)n1 | binding | 1 µM | 93 |
| FC(F)(F)Oc1cccc(-c2cnc3ccc(-c4ccncc4)nn23)c1 | binding, competition with immobilised ligand | 5 µM | 77 |
| O=C(NCC1CCOCC1)c1n[nH]cc1NC(=O)c1c(F)cccc1F | binding, competition with immobilised ligand | 1 µM | 94 |
| O=C(NCc1ncc(C(F)(F)F)cc1Cl)c1ccc2c(c1)C1(CCS(=O)(=O)CC1)[C@H](C1CC1)N2S(=O)(=O)c1ccc(F)cc1 | cell-free assay, competition with immobilised ligand | 1 µM | 83 |
| O=C(NCCCN1CCOCC1)c1ccc(Nc2ncc(Cl)c(-c3ccc(Cl)s3)n2)cc1 | binding, competition with immobilised ligand | 1 µM | 100 |
| CC1=C(C#N)C(c2ccc3c(c2)c(NC(=O)c2ccccc2C)nn3C)C(C#N)=C(C)N1 | cell-free assay, competition with immobilised ligand | 1 µM | 73 |
| C=CC(=O)N1CCC(C(=O)NCC(=O)N2CCN(c3nc(-c4cnc(N)nc4C(F)F)nc(N4CCOCC4)n3)CC2)CC1 | binding, competition with immobilised ligand | 1 µM | 86 |
| Cc1cnn2ncc(-c3ccnc(N(C)C)n3)c2c1 | binding | 1 µM | 84 |
| CC(=O)N1CCC(c2ccc(C(=O)NC(=N)N)cc2C(F)(F)F)CC1 | cell-free assay, competition with immobilised ligand | 1 µM | 100 |
| O=C(NCCCN1CCOCC1)c1ccc(Nc2nccc(-c3cc4ccccc4s3)n2)cc1 | binding, competition with immobilised ligand | 1 µM | 55 |
| CC1CCCN1c1nccc(-c2cnn3ncccc23)n1 (centres unmarked) | binding | 1 µM | 94 |
